One assay concerns S. aureus ATCC 29213. Description: In vitro susceptibility testing. Type of assay: cell-based, Staphylococcus aureus.
Another assay concerns the target MRSA PK (Staphylococcus aureus, UniProt Q6GG09). Description: MRSA PK enzyme inhibition assay. The note with it: for fold decrease in activity compared to 10a: MRSA PK inhibition relative to 10a; for fold more potent than 33c: MRSA PK inhibition relative to 33c. Format: biochemical, methicillin-resistant Staphylococcus aureus. In outline:
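His-tagged recombinant MRSA pyruvate kinase construct, prepared as in earlier work. […] IC50 was calculated from a triplicate 15-point titration. Where no IC50 was obtained, % inhibition at the highest concentration tested was reported.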

The test system of another assay is S. aureus (ATCC29213). In words: MIC in absence and presence of efflux inhibitor verapamil. Type of assay: cell-based, Staphylococcus aureus.
The next assay relates to MRSA strain MW2 (USA400). Description: In vitro susceptibility testing. Type of assay: cell-based, methicillin-resistant Staphylococcus aureus. The note with it: CAMHB.
The subject of a further assay is Wild-type S. aureus LAC. In words: Bacterial killing assay, wild type. The note with it: 1.6 μM, aerobic growth in BHI. Format: cell-based, Staphylococcus aureus.
The test system of assay [1] is S. aureus LAC Δpyk::Erm^R. In words: Bacterial killing assay, PK-deficient mutant. Format: cell-based, Staphylococcus aureus. The note with it: 1.6 μM.
The mark [2] stands for this setting: Staphylococcus aureus, ATCC29213.
Setting [3] is: Staphylococcus aureus, ATCC29213, absence of verapamil.

Values after ≈ are worked out from the molar mass of the structure shown. Where only a bound is given, the exact number is not on record here.

MRSA PK, sequence (Q6GG09 whole entry): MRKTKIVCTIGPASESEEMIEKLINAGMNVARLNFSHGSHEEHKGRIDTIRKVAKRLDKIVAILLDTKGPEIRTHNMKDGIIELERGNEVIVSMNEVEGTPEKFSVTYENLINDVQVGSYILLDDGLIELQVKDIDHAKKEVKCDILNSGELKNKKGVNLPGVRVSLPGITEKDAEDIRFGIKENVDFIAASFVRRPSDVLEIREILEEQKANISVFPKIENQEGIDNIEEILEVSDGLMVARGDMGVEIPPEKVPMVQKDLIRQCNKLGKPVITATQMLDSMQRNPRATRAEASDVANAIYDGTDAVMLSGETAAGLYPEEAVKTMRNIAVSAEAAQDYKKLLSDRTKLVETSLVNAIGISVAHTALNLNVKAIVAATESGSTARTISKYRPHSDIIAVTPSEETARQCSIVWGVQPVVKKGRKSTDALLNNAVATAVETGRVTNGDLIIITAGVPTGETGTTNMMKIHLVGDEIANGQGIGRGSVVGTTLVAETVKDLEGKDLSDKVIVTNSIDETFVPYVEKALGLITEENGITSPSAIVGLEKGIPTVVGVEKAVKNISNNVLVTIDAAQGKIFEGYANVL

Turning to `Brc1ccc2[nH]c(-c3cc4cc(Br)ccc4[nH]3)cc2c1` [10i, 5,5′-Bibromo-1H,1′H-2,2′-biindole], the MIC with S. aureus ATCC 29213 (setting [2]) is over 64 µg/mL.

`Brc1ccc2cc(-c3cc4ccccc4o3)[nH]c2c1` [22b, 2-(Benzofuran-2-yl)-6-bromo-1H-indole]: the “fold decrease in activity compared to 10a” value on MRSA PK is reported as 5–8 fold. With “5′,6-Dibromo-1-methyl-1H,2′H-2,2′-biindole [12b]”, the “% inhibition at the highest concentration tested” value on MRSA PK (@ 10 μM) was found to be 25% @ 10 μM.

Turning to “2-(4-(1H-Indol-2-yl)-3-nitrophenyl)-6-bromo-1H-indole [33d]”, on MRSA PK, the “fold more potent than 33c” value is 2–3 fold. Further, on MRSA PK (at 10 μM (Table 4)), the “% Inhibition of MRSA PK” value amounted to 86.2%. At MRSA PK (triplicate 15-point titration), this molecule gave a half-inhibitory concentration (IC50) of 1.8 nM. As for `Brc1ccc2cc(-c3cc4ccc(Br)cc4[nH]3)[nH]c2c1` [10b, 6,6′-Dibromo-1H,1′H-2,2′-biindole], the MIC came out at 16 µg/mL (≈ 41 µM) in the assay on S. aureus ATCC 29213 (setting [2]) and 16 µg/mL in the assay with S. aureus (ATCC29213) (setting [3]).

As for `Brc1cc2cc(-c3cc4cc(Br)c(Br)cc4[nH]3)[nH]c2cc1Br` [10l, 5,5′,6,6′-Tetrabromo-1H,1′H-2,2′-biindole], the MIC in the assay with S. aureus ATCC 29213 (setting [2]), with S. aureus ATCC 29213 (minimum concentration to give >98% inhibition of growth) and in the assay on S. aureus (ATCC29213) (setting [3]) was over 64 µg/mL each time. Besides, the “shift of MIC by verapamil” value in the assay on S. aureus (ATCC29213) (absence vs presence of verapamil (200 mg/L)) is given as “at least fourfold”. Take `CN[C@H](CC(C)C)C(=O)N[C@H]1C(=O)N[C@@H](CC(N)=O)C(=O)N[C@H]2C(=O)N[C@H]3C(=O)N[C@H](C(=O)N[C@H](C(=O)O)c4cc(O)cc(O)c4-c4cc3ccc4O)[C@H](O)c3ccc(c(Cl)c3)Oc3cc2cc(c3O[C@@H]2O[C@H](CO)[C@@H](O)[C@H](O)[C@H]2O[C@H]2C[C@](C)(N)[C@H](O)[C@H](C)O2)Oc2ccc(cc2Cl)[C@H]1O` [vancomycin, reference compound]: the MIC with MRSA strain MW2 (USA400) was 2 µg/mL (≈ 1.38 µM); with S. aureus (ATCC29213) (setting [2]), 2 µg/mL; with S. aureus (ATCC29213) (presence of verapamil (200 mg/L)) it was 2 µg/mL. On to `Fc1ccc2[nH]c(-c3cc4ccc(Br)cc4[nH]3)cc2c1` [10e, 6′-Bromo-5-fluoro-1H,1′H-2,2′-biindole], for which, in the assay on S. aureus ATCC 29213 (setting [2]), the MIC came to 0.3 µg/mL (≈ 0.911 µM). With `Clc1ccc2[nH]c(-c3cc4ccc(Br)cc4[nH]3)cc2c1` [10d, 6′-Bromo-5-chloro-1H,1′H-2,2′-biindole], the MIC in the assay with S. aureus ATCC 29213 (setting [2]) was 0.3 µg/mL (≈ 0.868 µM). Besides, the bactericidal effect result with Wild-type S. aureus LAC was “highly bactericidal”; in assay [1] (TSB without glucose + 1% sodium pyruvate (TSB-G+P)), “unable to kill”; in assay [1] (aerobic growth in BHI) it was “merely acted statically”. With `COc1cc(-c2cc3ccccc3[nH]2)ccc1-c1cc2ccc(Br)cc2[nH]1` [33e, 2-(4-(1H-Indol-2-yl)-2-methoxyphenyl)-6-bromo-1H-indole], at MRSA PK, the “fold more potent than 33c” value was 2–3 fold.

Turning to `Brc1ccc2cc(-c3nc4ccccc4s3)[nH]c2c1` [22a, 2-(6-Bromo-1H-indol-2-yl)benzo[d]thiazole], the “fold decrease in activity compared to 10a” value at MRSA PK is listed as 5–8 fold.

Take `Brc1ccc2[nH]c(-c3cc4ccc(Br)cc4[nH]3)cc2c1` [10c, 5,6-Bibromo-1H,1′H-2,2′-biiindole]: inhibition of growth against S. aureus ATCC 29213 (setting [2]) (MIC) required 0.3 µg/mL (≈ 0.769 µM).

A word on the MIC: it is the lowest concentration found to suppress growth. A word on the IC50: it is the point on the concentration scale where inhibition reaches its midpoint. A higher IC50 goes with lower potency.
